# Species on record: Rattus norvegicus
# Experiment: Percent change in total cholesterol in peanut oil (5.5%)-, cholic acid (0.3%)-, Cholesterol (1.5%)-fed rats after a single dose.
# Format: functional
# In short: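 Male Sprague-Dawley rats (200-225 g), n=5-7/group, given a single oral dose at 4 p.m. as a suspension in 1.5% CMC/0.2% Tween-20 in water (50 mg/kg); controls received vehicle alone. The rats then had free access to chow with peanut oil, cholesterol and cholic acid. At 8 a.m. next day they were bled by cardiac puncture under ether, and serum total cholesterol was measured as % change versus controls (unpaired two-tailed t-test).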
row,SMILES,Delta TC
1,CC(C)c1cccc(C(C)C)c1NC(=O)NCC1(c2ccc(C(=O)O)cc2)CCCC1,-8%
2,COc1cccc(C2(CNC(=O)Nc3c(C(C)C)cccc3C(C)C)CCCC2)c1,-42%
3,COC(=O)c1ccc(C2(CNC(=O)Nc3c(C(C)C)cccc3C(C)C)CCCC2)cc1,-3%
4,CC(C)c1cccc(C(C)C)c1NC(=O)NCC1(c2ccc(N(CCO)CCO)cc2)CCCC1,-50%
5,COc1ccc(C2(CNC(=O)Nc3c(C(C)C)cccc3C(C)C)CCCC2)cc1,-41%
6,CC(C)c1cccc(C(C)C)c1NC(=O)NCC1(c2cccc(OCc3ccccc3)c2)CCCC1,-73%
7,CC(C)c1cccc(C(C)C)c1NC(=O)NCC1(c2cccc(CO)c2)CCCC1,-40%
8,COc1ccccc1C1(CNC(=O)Nc2c(C(C)C)cccc2C(C)C)CCCC1,-53%
9,CC(C)c1cccc(C(C)C)c1NC(=O)NCC1(c2cccc([N+](=O)[O-])c2)CCCC1,-51%
10,CC(C)c1cccc(C(C)C)c1NC(=O)NCC1(c2ccccc2N)CCCC1,-58%
11,CC(C)c1cccc(C(C)C)c1NC(=O)NCC1(c2ccc(CO)cc2)CCCC1,19%

# Target: T1, Acyl-CoA:cholesterol acyltransferase (Oryctolagus cuniculus, UniProt Q95214)
# T1 sequence (Q95214 whole entry): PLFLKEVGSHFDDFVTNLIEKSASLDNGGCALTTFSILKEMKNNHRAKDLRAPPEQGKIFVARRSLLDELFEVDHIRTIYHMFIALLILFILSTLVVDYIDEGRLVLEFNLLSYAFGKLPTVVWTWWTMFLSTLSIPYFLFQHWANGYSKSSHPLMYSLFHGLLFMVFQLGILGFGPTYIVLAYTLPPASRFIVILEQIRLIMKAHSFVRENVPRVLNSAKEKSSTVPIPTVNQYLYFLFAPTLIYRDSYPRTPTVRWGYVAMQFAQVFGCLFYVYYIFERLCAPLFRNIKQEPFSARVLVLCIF
# Experiment: Tested for in vitro inhibition against Acyl coenzyme A:cholesterol acyltransferase of intestinal microsomes in cholesterol-fed rabbits
# Design: species or system Microsome
# In short: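 Microsomes were prepared from intestine of cholesterol-fed rabbits. ACAT activity was measured using [1-14C]oleoyl-CoA as substrate. Each determination was run in triplicate.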
row,IC50,SMILES
1,3100 nM,CC(C)c1cccc(C(C)C)c1NC(=O)NCC1(c2ccc(C(=O)O)cc2)CCCC1
2,360 nM,COC(=O)c1ccc(C2(CNC(=O)Nc3c(C(C)C)cccc3C(C)C)CCCC2)cc1
3,21 nM,CC(C)c1cccc(C(C)C)c1NC(=O)NCC1(c2ccc(N(CCO)CCO)cc2)CCCC1
4,31 nM,COc1ccc(C2(CNC(=O)Nc3c(C(C)C)cccc3C(C)C)CCCC2)cc1
5,15 nM,CC(C)c1cccc(C(C)C)c1NC(=O)NCC1(c2cccc(CO)c2)CCCC1

# The next lines start with the molecule.
row,SMILES,IC50
1,COc1cccc(C2(CNC(=O)Nc3c(C(C)C)cccc3C(C)C)CCCC2)c1,13 nM
2,CC(C)c1cccc(C(C)C)c1NC(=O)NCC1(c2cccc(OCc3ccccc3)c2)CCCC1,30 nM
3,COc1ccccc1C1(CNC(=O)Nc2c(C(C)C)cccc2C(C)C)CCCC1,23 nM
4,CC(C)c1cccc(C(C)C)c1NC(=O)NCC1(c2cccc([N+](=O)[O-])c2)CCCC1,51 nM
5,CC(C)c1cccc(C(C)C)c1NC(=O)NCC1(c2ccccc2N)CCCC1,140 nM

# Source: ChEMBL document CHEMBL1127826, “Inhibitors of acyl-CoA:cholesterol acyltransferase (ACAT). 7. Development of a series of substituted N-phenyl-N'-[(1-phenylcyclopentyl)methyl]ureas with enhanced hypocholesterolemic activity” (J Med Chem, 1994)
